Assay results published in PMC9052940 (RSC Advances, 2020).
Read-outs that look alike come from different tables or passages of the source.

Key:
[1] = cited from earlier work
[2] = 3%C10E4/n-octane/10^−2 M NaClaq; cited from earlier work
[3] = parameter of the normalized HLD; cited from earlier work
[4] = PIT-slope characterization; format: physicochemical; conditions: molar fraction; added to 3%C10E4/n-octane/10^−2 M NaClaq
How it was run: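 Increasing amounts of test surfactant added to a reference system of 3% C10E4/n-octane/aqueous NaCl. The shift in phase inversion temperature was recorded against concentration and against molar fraction, x = moles added/(moles C10E4 + moles added). Pure n-alkyl-β-D-glucosides and maltosides served as linear references. Average error below 10%.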

[5] = calculated from NMR experiments in D2O solutions; cited from earlier work
[6] = a = turbid solutions close and above CMC

| Compound | dPIT/dx [4] | CMC [1, 6] | γCMC [1, 6] | CMC ([1]; ref 34) | other results |
| --- | --- | --- | --- | --- | --- |
| CCCCCCCCCCCCCC(=O)OC[C@H]1OC(O)[C@H](O)[C@H]1O (single isomer, unassigned) [5-O-Xylose monoester (α, β isomers) C14] | – | 0.015 mmol/L | 36.0 mN m^−1 | – | – |
| CCCCCCCCCCCCCCCC(=O)OC[C@H]1OC(O)[C@H](O)[C@H]1O (single isomer, unassigned) [5-O-Xylose monoester (α, β isomers) C16] | – | 0.022 mmol/L | 41.0 mN m^−1 | – | – |
| CCCCCCCCCCOCCOCCOCCOCCO [C10E4] | – | – | – | – | PIT (Phase Inversion Temperature) of the reference system [2]: 23.9 °C; PACN1 [3]: 8.2 |
| CCCCCCCCCCCCO[C@H]1O[C@H](CO)[C@@H](O)[C@H](O)[C@H]1O [α-D-Glucoside C12] | – | 0.042 mmol/L | 41.2 mN m^−1 | – | – |
| CCCCCCCCCCCCO[C@H]1O[C@H](CO)[C@@H](O[C@H]2O[C@H](CO)[C@@H](O)[C@H](O)[C@H]2O)[C@H](O)[C@H]1O [α-D-Maltoside C12] | – | 0.12 mmol/L | 35.9 mN m^−1 | – | – |
| CCCCCCCCCCO[C@@H]1O[C@H](CO)[C@@H](O)[C@H](O)[C@H]1O [β-D-Glucoside C10] | 47.8 °C | – | – | – | CMC ([1]; ref 44): 2.2 mmol/L; γCMC ([1]; ref 44): 27.7 mN m^−1 |
| CCCCCCCCO[C@@H]1O[C@H](CO)[C@@H](O[C@H]2O[C@H](CO)[C@@H](O)[C@H](O)[C@H]2O)[C@H](O)[C@H]1O [β-D-Maltoside C8] | – | – | – | 23.2 mmol/L | – |
| CCCCCCCCCO[C@@H]1O[C@H](CO)[C@@H](O[C@H]2O[C@H](CO)[C@@H](O)[C@H](O)[C@H]2O)[C@H](O)[C@H]1O [β-D-Maltoside C9] | – | – | – | 6.50 mmol/L | – |
| CCCCCCCCCCO[C@@H]1O[C@H](CO)[C@@H](O[C@H]2O[C@H](CO)[C@@H](O)[C@H](O)[C@H]2O)[C@H](O)[C@H]1O [β-D-Maltoside C10] | 123.0 °C | – | – | 2.19 mmol/L | CMC ([1]; ref 45): 1.95 mmol/L; γCMC ([1]; ref 45): 36.7 mN m^−1 |

Second part, led by results:

| dPIT/dx [4] | Compound | CMC [1, 6] | γCMC [1, 6] | CMC ([1]; ref 34) | other results |
| --- | --- | --- | --- | --- | --- |
| 77.8 °C | CCCCCCCCO[C@@H]1O[C@H](CO)[C@@H](O)[C@H](O)[C@H]1O [β-D-Glucoside C8, n-octyl-β-D-glucoside] | – | – | – | CMC ([1]; ref 44): 25.0 mmol/L; γCMC ([1]; ref 44): 30.1 mN m^−1 |
| 27.0 °C | CCCCCCCCCCCCO[C@@H]1O[C@H](CO)[C@@H](O)[C@H](O)[C@H]1O [β-D-Glucoside C12] | 0.13 mmol/L | 33.1 mN m^−1 | – | CMC ([1]; ref 44): 0.19 mmol/L; γCMC ([1]; ref 44): 39.4 mN m^−1 |
| 112.2 °C | CCCCCCCCCCCCO[C@@H]1O[C@H](CO)[C@@H](O[C@H]2O[C@H](CO)[C@@H](O)[C@H](O)[C@H]2O)[C@H](O)[C@H]1O [β-D-Maltoside C12, n-dodecyl-β-D-maltoside] | 0.13 mmol/L | 33.1 mN m^−1 | 0.19 mmol/L | CMC ([1]; ref 45): 0.15 mmol/L; γCMC ([1]; ref 45): 35.3 mN m^−1; Γeq (equilibrated surface excess) ([1]; ref 60): 3.32 × 10^−6 mol m^−2; Diffusion coefficient of micelles [5]: 7 × 10^−11 m^2 s^−1 |
| 80.7 °C | CCCCCCCCCCCCCCO[C@@H]1O[C@H](CO)[C@@H](O[C@H]2O[C@H](CO)[C@@H](O)[C@H](O)[C@H]2O)[C@H](O)[C@H]1O [β-D-Maltoside C14] | – | – | 0.0167 mmol/L | – |
| 74.3 °C | CCCCCCCCCCCCCCCCO[C@@H]1O[C@H](CO)[C@@H](O[C@H]2O[C@H](CO)[C@@H](O)[C@H](O)[C@H]2O)[C@H](O)[C@H]1O [β-D-Maltoside C16] | – | – | 0.00145 mmol/L | – |
